ChEMBL document CHEMBL1150284, “Synthesis, characterization, and metabolic stability of porphyrin-peptide conjugates bearing bifunctional signaling sequences” (J Med Chem, 2008)
Numbered stars: 1 amine (or outer) side, 2 acyl side, 3 side chain; on linkers, the order of the positions; unused ones are H or OH. Square brackets hold non-standard residues; d marks the D form. Peptide text beside a SMILES is read from it. * marks the point of attachment. X1 = O=C(COCC(=O)*)Nc1ccc(-c2c3nc(c(-c4ccccc4)c4ccc([nH]4)c(-c4ccccc4)c4nc(c(-c5ccccc5)c5ccc2[nH]5)C=C4)C=C3)cc1; NH(CH2CH2O)6CH2CO = O=C(COCCOCCOCCOCCOCCOCCN[*:1])[*:2]

Key:
HEp-2 [1] = assay: Phototoxicity against human HEp2 cells on exposure of 1 J/cm'2 light; format: functional, cell-based; conditions: HEp-2, light or radiation study
In short: (§1)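 HEp2 cells plated as for dark assay, loaded with 0, 0.625, 1.25, 2.5, 5, 10 µM conjugate; medium swapped for one with 50 mM HEPES pH 7.4, cells on ice irradiated 20 min by 100 W halogen lamp through 610 nm long-pass filter and water IR filter (~1 J/cm2). Overnight incubation, then Cell Titer Blue viability read as in dark assay.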

HEp-2 [2] = assay: Cytotoxicity against human HEp2 cells in dark; format: functional, cell-based
In short: (§2)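 HEp2 cells (DMEM/Advanced MEM 50:50, 5% FBS) plated 10000/well, 36–48 h attachment; exposed to rising conjugate concentrations up to 100 µM overnight in dark. Viability by Cell Titer Blue fluorescence 520/584 nm, normalized to untreated (100%) and 0.2% saponin-treated (0%) cells.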

[3] = Stability at pH 5.0 after 24 hrs; format: physicochemical; conditions: buffer, pH 5, 24 h
In short: (§3)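 Nonenzymatic hydrolysis: 100 µM conjugate in 50 mM PBS pH 7.4 or 50 mM acetate buffer pH 5.0, 37 °C for 24 h; products identified by MALDI-TOF MS with CCA matrix.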

[4] = Drug uptake in human HEp2 cells at 10 uM; format: ADME, cell-based; conditions: hep-2, 10 µM, TDE = time-dependent effect
In short: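 HEp2 cells seeded 10000/well, grown 36 h, then given 10 µM conjugate (diluted from 10 mM water stock) for 0, 1, 2, 4, 8, 24 h. After PBS wash, lysis in 0.25% Triton X-100/PBS; conjugate read by fluorescence 440/650 nm, cell number by CyQuant.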

[5] = Stability at pH 7.4 after 24 hrs; format: physicochemical; conditions: buffer, pH 7.4, 24 h; in short: as §3
HEp-2 [6] = assay: Phototoxicity against human HEp2 cells on exposure of 1 J/cm'2 light up to 10 uM; format: functional, cell-based; in short: as §1
HEp-2 [7] = assay: Cytotoxicity against human HEp2 cells in dark up to 100 uM; format: functional, cell-based; in short: as §2

Stability [3]	Activity [4]	Stability [5]	SMILES	IC50 (HEp-2 [1])	IC50 (HEp-2 [2])	Activity (HEp-2 [6])	Activity (HEp-2 [7])
Stable	tde	Stable	CC(C)[C@H](NC(=O)[C@H](CCCCN)NC(=O)[C@H](CCCNC(=N)N)NC(=O)[C@H](CCCCN)NC(=O)[C@H](CCCCN)NC(=O)[C@H](CCCCN)NC(=O)[C@@H]1CCCN1C(=O)[C@@H]1CCCN1C(=O)[C@H](C)NC(=O)COCCOCCOCCOCCOCCOCCNC(=O)COCC(=O)Nc1ccc(-c2c3nc(c(-c4ccccc4)c4ccc([nH]4)c(-c4ccccc4)c4nc(c(-c5ccccc5)c5ccc2[nH]5)C=C4)C=C3)cc1)C(=O)N[C@@H](CCC(=O)O)C(=O)N[C@@H](CC(=O)O)C(=O)N1CCC[C@H]1C(=O)N[C@@H](CCCNC(=N)N)C(=O)N[C@@H](CCCCN)C(=O)N[C@@H](CCCCN)C(=O)N[C@@H](CCCNC(=N)N)C(=O)N[C@@H](CCCNC(=N)N)C(=O)N[C@@H](CCC(N)=O)C(=O)N[C@@H](CCCNC(=N)N)C(=O)N[C@@H](CCCNC(=N)N)C(=O)N[C@@H](CCCNC(=N)N)C(=O)N1CCC[C@H]1C(=O)N1CCC[C@H]1C(=O)N[C@@H](CCC(N)=O)C(=O)NCC(=O)O (X1-[NH(CH2CH2O)6CH2CO]APPKKKRKVEDPRKKRRQRRRPPQG-OH)	7.5 µM	34 µM	–	–
Stable	tde	Stable	CSCC[C@H](NC(=O)COCCOCCOCCOCCOCCOCCNC(=O)COCC(=O)Nc1ccc(-c2c3nc(c(-c4ccccc4)c4ccc([nH]4)c(-c4ccccc4)c4nc(c(-c5ccccc5)c5ccc2[nH]5)C=C4)C=C3)cc1)C(=O)NCC(=O)N[C@@H](CC(C)C)C(=O)NCC(=O)N[C@@H](CC(C)C)C(=O)N[C@@H](Cc1cnc[nH]1)C(=O)N[C@@H](CC(C)C)C(=O)N[C@@H](CC(C)C)C(=O)N[C@H](C(=O)N[C@@H](CC(C)C)C(=O)N[C@@H](C)C(=O)N[C@@H](C)C(=O)N[C@@H](C)C(=O)N[C@@H](CC(C)C)C(=O)N[C@@H](CCC(N)=O)C(=O)NCC(=O)N[C@@H](C)C(=O)N[C@@H](Cc1c[nH]c2ccccc12)C(=O)N[C@@H](CO)C(=O)N[C@@H](CCC(N)=O)C(=O)N[C@@H](C)C(=O)N1CCC[C@H]1C(=O)N1CCC[C@H]1C(=O)N[C@@H](CCCCN)C(=O)N[C@@H](CCCCN)C(=O)N[C@@H](CCCCN)C(=O)N[C@@H](CCCNC(=N)N)C(=O)N[C@@H](CCCCN)C(=O)N[C@H](C(=O)NCC(=O)O)C(C)C)C(C)C (X1-[NH(CH2CH2O)6CH2CO]MGLGLHLLVLAAALQGAWSQAPPKKKRKVG-OH)	–	–	Not toxic	Not toxic
Stable	tde	Stable	CC[C@H](C)[C@H](NC(=O)[C@H](CCCCN)NC(=O)[C@@H](NC(=O)[C@H](CCC(N)=O)NC(=O)[C@H](CCCNC(=N)N)NC(=O)COCCOCCOCCOCCOCCOCCNC(=O)COCC(=O)Nc1ccc(-c2c3nc(c(-c4ccccc4)c4ccc([nH]4)c(-c4ccccc4)c4nc(c(-c5ccccc5)c5ccc2[nH]5)C=C4)C=C3)cc1)[C@@H](C)CC)C(=O)N[C@@H](Cc1c[nH]c2ccccc12)C(=O)N[C@@H](Cc1ccccc1)C(=O)N[C@@H](CCC(N)=O)C(=O)N[C@@H](CC(N)=O)C(=O)N[C@@H](CCCNC(=N)N)C(=O)N[C@@H](CCCNC(=N)N)C(=O)N[C@@H](CCSC)C(=O)N[C@@H](CCCCN)C(=O)N[C@@H](Cc1c[nH]c2ccccc12)C(=O)N[C@@H](CCCCN)C(=O)N[C@@H](CCCCN)C(=O)N[C@@H](C)C(=O)N1CCC[C@H]1C(=O)N1CCC[C@H]1C(=O)N[C@@H](CCCCN)C(=O)N[C@@H](CCCCN)C(=O)N[C@@H](CCCCN)C(=O)N[C@@H](CCCNC(=N)N)C(=O)N[C@@H](CCCCN)C(=O)N[C@H](C(=O)NCC(=O)O)C(C)C (X1-[NH(CH2CH2O)6CH2CO]RQIKIWFQNRRMKWKKAPPKKKRKVG-OH)	9.3 µM	53 µM	–	–
